Measurements from ChEMBL document CHEMBL3045155, “Design, synthesis, and insecticidal activities of novel monohalovinylated pyrethroids” (2011).
Values after ≈ are worked out from the molar mass of the structure shown.

Experiments:
Type in all cases: functional
[1] = tested on: Mythimna separata; test: Insecticidal activity against Mythimna separata (Oriental armyworm) grown on compound pre-treated corn leaves assessed as insect mortality measured 48 hr post compound exposure
How it was run: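 Leaves on filter paper in Petri dishes dipped 5 s in test solutions (acetone, diluted with water) and air-dried, then infested with 10 third-instar larvae; concentrations 500.0 down to 0.25 mg L-1; triplicate per concentration; 26 ± 1 °C, 70 ± 10% RH; percentage mortality at 48 h.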

[2] = tested on: Culex pipiens pallens; test: Insecticidal activity against Culex pipiens pallens (mosquito) fourth-instar larvae assessed as insect mortality measured 24 hr post compound exposure by dipping method; conditions: for LC50: Culex pipiens, 24 h
[3] = tested on: Culex pipiens pallens; test: Potency index, ratio of LC50 for cypermethrin to LC50 for test compound against Culex pipiens pallens (mosquito) fourth-instar larvae assessed as insect mortality measured 24 hr post compound exposure by dipping method

Compound | LC50 [1] | LC95 [2] | LC50 [2] | RatioLC50 [3]
CC1(C)[C@H](C(=O)O[C@H](C#N)c2cccc(Oc3ccccc3)c2)[C@@H]1C=C(Br)Br [DELTAMETHRIN] | 0.149 µg/mL (≈ 0.294 µM) | 0.0033 mg/L (≈ 0.00653 µM) | 0.0012 µg/mL (≈ 0.00238 µM) | 883
CC1(C)[C@H](/C=C/Cl)[C@H]1CC(=O)OCc1c(F)c(F)cc(F)c1F (relative stereo) |  | 0.358 mg/L (≈ 1.02 µM) | 0.249 µg/mL (≈ 0.71 µM) | 4.3
C=CCC1=C(C)C(COC(=O)C[C@H]2[C@@H](/C=C/Br)C2(C)C)CC1=O (relative stereo) |  | 0.7054 mg/L (≈ 1.85 µM) | 0.44 µg/mL (≈ 1.15 µM) | 2.4
CC1(C)C(C=C(Cl)Cl)C1C(=O)OC(C#N)c1cccc(Oc2ccccc2)c1 (stereo not drawn) [ALPHA-CYPERMETHRIN] |  | 0.0286 mg/L (≈ 0.0687 µM) | 0.0106 µg/mL (≈ 0.0255 µM) | 100
